Measured values: ChEMBL document CHEMBL1131259, “Synthesis and evaluation of diphenyl phosphonate esters as inhibitors of the trypsin-like granzymes A and K and mast cell tryptase” (J Med Chem, 1998)
The source made the active and inactive calls. The calls are words filed in the database; no cut-off is given here.

How the values were obtained:
[1] = target: T1, Granzyme K (Rattus norvegicus) (UniProt P49864); assay: Inhibition of rat granzyme K
T1 sequence (whole entry): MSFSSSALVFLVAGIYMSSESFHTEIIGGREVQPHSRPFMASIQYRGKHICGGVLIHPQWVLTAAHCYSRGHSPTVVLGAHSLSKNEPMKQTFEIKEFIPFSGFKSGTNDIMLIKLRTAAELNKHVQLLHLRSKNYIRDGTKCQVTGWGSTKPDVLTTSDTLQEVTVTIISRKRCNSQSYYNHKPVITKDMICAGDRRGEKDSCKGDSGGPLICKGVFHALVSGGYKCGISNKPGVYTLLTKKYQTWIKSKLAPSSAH
Method in brief: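 Native rat granzyme K, purified by size-exclusion in 1 M NaCl then MonoS cation exchange. Incubated with inhibitor (1.0–450 μM) at 25 °C in 0.1 M Hepes, 0.01 M CaCl2, pH 7.5 (7.1% DMSO). Timed aliquots were read for residual activity on Cbz-Arg-SBzl with DTNB at 405 nm. k_obs came from ln vt/vo vs time, one or two per inhibitor. For no-inhibition lines, none was seen after 25 min.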

[2] = target: T2, Serine protease 1 (Bos taurus) (UniProt P00760); assay: Inhibition of bovine trypsin
T2 sequence (whole entry): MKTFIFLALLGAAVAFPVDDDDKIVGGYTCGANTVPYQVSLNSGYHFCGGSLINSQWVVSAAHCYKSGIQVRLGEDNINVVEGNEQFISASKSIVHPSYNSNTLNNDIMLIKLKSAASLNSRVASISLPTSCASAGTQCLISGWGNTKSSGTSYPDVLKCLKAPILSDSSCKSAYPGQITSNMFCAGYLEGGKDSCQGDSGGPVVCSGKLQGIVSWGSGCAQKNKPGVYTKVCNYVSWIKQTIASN
Method in brief: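 Irreversible inhibition assayed by incubation at 25 °C in 0.1 M Hepes, 0.01 M CaCl2, pH 7.5 (2% DMSO), inhibitor 1.0–450 μM. Timed aliquots were read for residual activity on Cbz-Arg-SBzl with DTNB at 410 nm. Pseudo-first-order k_obs came from ln vt/vo vs time, using 5–10 points over 2–3 half-lives, three k_obs per inhibitor. DMSO-only controls were run. For no-inhibition lines, none was seen after 25 min.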

Tryptase (Homo sapiens) [3] = target: T3, Tryptase (Homo sapiens) (UniProt Q9BZJ3+Q15661+Q9NRR2); assay: Inhibition of mast cell tryptase; type: protein assay
Method in brief: (§1)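 Human lung mast cell tryptase, high-molecular-weight form, heparin-free, active sites titrated with MUGB. Incubated with inhibitor at 25 °C in 0.1 M Hepes, 10% glycerol, 10 mM heparin, pH 7.5 (7.1% DMSO). […] DMSO controls were run.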

[4] = target: T4, Granzyme A (Homo sapiens) (UniProt P12544); assay: Inhibition of human granzyme A
T4 sequence (whole entry): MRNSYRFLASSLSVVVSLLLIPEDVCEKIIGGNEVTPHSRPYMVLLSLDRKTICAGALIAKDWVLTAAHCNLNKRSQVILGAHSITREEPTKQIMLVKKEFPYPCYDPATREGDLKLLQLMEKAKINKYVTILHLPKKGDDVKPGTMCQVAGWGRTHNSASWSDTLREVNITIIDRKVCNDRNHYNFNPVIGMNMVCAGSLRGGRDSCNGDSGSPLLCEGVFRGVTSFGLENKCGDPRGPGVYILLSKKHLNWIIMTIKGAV
Method in brief: (§2)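 Recombinant human and rat granzyme A, incubated with inhibitor (1.0–450 μM) at 25 °C in 0.1 M Hepes, 0.01 M CaCl2, pH 7.5 (7.6% DMSO). Timed aliquots were read for residual activity on Cbz-Arg-SBzl with DTNB at 405 nm. k_obs came from ln vt/vo vs time over 5–10 points and 2–3 half-lives, two k_obs per inhibitor. DMSO controls were run.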

Tryptase (Homo sapiens) [5] = target: T3, Tryptase (Homo sapiens); assay: Compound was evaluated to inhibit mast cell tryptase; No inhibition; type: protein assay; method in brief: as §1
[6] = target: T5, Granzyme A (Rattus norvegicus) (UniProt Q8CJF4); assay: Inhibition of rat granzyme A.; method in brief: as §2
T5 sequence (whole entry): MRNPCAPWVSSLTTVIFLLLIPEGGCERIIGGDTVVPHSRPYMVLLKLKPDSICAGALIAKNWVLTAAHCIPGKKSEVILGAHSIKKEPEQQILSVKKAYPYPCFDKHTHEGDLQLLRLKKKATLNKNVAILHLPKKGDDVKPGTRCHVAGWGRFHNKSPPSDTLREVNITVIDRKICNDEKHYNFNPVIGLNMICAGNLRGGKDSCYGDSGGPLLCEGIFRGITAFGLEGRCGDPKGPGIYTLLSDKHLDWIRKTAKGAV

Compound | kobs/[I] (second-order inactivation rate constant) [1] [M⁻¹ s⁻¹] | K obs / 1 [2] [M⁻¹ s⁻¹] | kobs/[I] (second-order inhibition rate constant) (Tryptase (Homo sapiens) [3]) [M⁻¹ s⁻¹] | kobs/[I] (second-order inactivation rate constant) [4] [M⁻¹ s⁻¹] | K obs / 1 (Tryptase (Homo sapiens) [5]) | K obs / 1 [6] [M⁻¹ s⁻¹]
CC(C)[C@H](NC(=O)OCc1ccccc1)C(=O)NC(c1ccc(C(=N)N)cc1)P(=O)(Oc1ccccc1)Oc1ccccc1 (some centres not stated) | 0.7 | 41 | 21.2 | 6.7 | – | –
NCCCCCC(NC(=O)OCc1ccccc1)P(=O)(Oc1ccccc1)Oc1ccccc1 (configuration not stated) | 1.1 | 21 | 0.7 | 23 | – | –
NC(N)c1ccc(C(NC(=O)OCc2cccc3ccccc23)P(=O)(Oc2ccccc2)Oc2ccccc2)cc1 (configuration not stated) | 12 | 30 | – | 160 | inactive | 90
NCCCCC(NC(=O)OCc1ccccc1)P(=O)(Oc1ccccc1)Oc1ccccc1 (configuration not stated) | 23 | 6240 | 89 | 1210 | – | –
C[C@H](NC(=O)[C@@H](Cc1ccccc1)NC(=O)OCc1ccccc1)C(=O)NC(c1ccc(C(N)N)cc1)P(=O)(Oc1ccccc1)Oc1ccccc1 (some centres not stated) | 4.2 | 3010 | 4 | 1770 | – | –
N=C(N)c1ccc(C(NC(=O)/C=C/c2cccs2)P(=O)(Oc2ccccc2)Oc2ccccc2)cc1 (configuration not stated) | 4 | 300 | 1 | 740 | – | 430
C[C@H](NC(=O)OCc1ccccc1)C(=O)N[C@H](C)C(=O)N[C@@H](C)C(=O)NC(c1ccc(C(N)N)cc1)P(=O)(Oc1ccccc1)Oc1ccccc1 (some centres not stated) | 7 | 1780 | 2 | 730 | – | 590
N=C(N)c1ccc(C(NC(=O)CCC(=O)O)P(=O)(Oc2ccccc2)Oc2ccccc2)cc1 (configuration not stated) | 0.3 | 45 | 0.2 | 857 | – | –
NC(N)c1ccc(C(NC(=O)c2ccccc2Oc2ccccc2)P(=O)(Oc2ccccc2)Oc2ccccc2)cc1 (configuration not stated) | 1 | 670 | 0.4 | 540 | – | 340
N=C(N)c1ccc(C(NC(=O)[C@@H]2CCCN2C(=O)OCc2ccccc2)P(=O)(Oc2ccccc2)Oc2ccccc2)cc1 (some centres not stated) | 34 | 910 | 1.2 | 790 | – | –
N=C(N)c1ccc(CC(NC(=O)OCc2ccccc2)P(=O)(Oc2ccccc2)Oc2ccccc2)cc1 (configuration not stated) | 2.1 | 24 | 17 | 2750 | – | –
N=C(N)c1ccc(C(NC(=O)/C=C/c2ccccc2)P(=O)(Oc2ccccc2)Oc2ccccc2)cc1 (configuration not stated) | 3 | 110 | 0.3 | 400 | – | 340
NC(N)c1ccc(C(NC(=O)[C@@H]2CCCN2C(=O)CNS(=O)(=O)Cc2ccccc2)P(=O)(Oc2ccccc2)Oc2ccccc2)cc1 (some centres not stated) | 87 | 37100 | 2 | 3650 | – | –
